What all share (type): cell-based
Data set [1] deals with MDA-MB-231 breast cancer cells. Description: MTT antiproliferative assay, MDA-MB-231. Particulars: Homo sapiens, MDA-MB-231, 24 h, read-out: Antiproliferative activity (IC50) MDA-MB-231. The method, boiled down: (§1)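 Cells were seeded at 2×10^3 per well and left to adhere for 24 h. Test compound was then added at 0–100 µM final, and cells were incubated for 24 h at 37 °C. MTT was added for 4 h, […]. Absorbance was read at 540 nm and growth compared with untreated cells. IC50 was taken from a dose-response curve.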
For orientation: Tetrazolium dyes change colour on reduction, which living cells bring about.

The test system of data set [2] is MCF-7 breast cancer cells. Description: MTT antiproliferative assay, MCF-7. The note with it: Homo sapiens, MCF7, 24 h, read-out: Antiproliferative activity (IC50) MCF-7. In outline:
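Cells seeded at 2×10^3 per well and left 24 h to adhere, then exposed to test compound (0–100 µM, final) for 24 h at 37 °C. MTT added for 4 h, a second MTT addition followed by overnight incubation, and absorbance read at 540 nm. Growth compared with untreated cells; IC50 derived from dose-response curves.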

Data set [3] deals with MDA-MB-231/ADR breast cancer cells. Description: MTT antiproliferative assay, MDA-MB-231/ADR. Particulars: Homo sapiens, MDA-MB-231, 24 h, read-out: Antiproliferative activity (IC50) MDA-MB-231/ADR. In outline: as §1
Data set [4] can be described thus: MTT cytotoxicity towards normal breast cells. Particulars: human, MCF-10A normal breast cells.

In the case of `COc1ccc2c(c1)C(=NOCc1ccccc1)C(=O)N2CCCC(=O)OC1O[C@@H]2O[C@@]3(C)CC[C@H]4[C@H](C)CC[C@@H]([C@H]1C)[C@@]24OO3` (stereo partly drawn) [Hybrid 5k, (3R,5aS,6R,8aS,9R,12R,12aR)-3,6,9-trimethyldecahydro-12H-3,12-epoxy[1,2]dioxepino[4,3-i]isochromen-10-yl 4-(3-((benzyloxy)imino)-5-methoxy-2-oxoindolin-1-yl)butanoate], the IC50 in data set [1], in data set [2] and in data set [3] was greater than 100 µM in each case.
In the case of `CCON=C1C(=O)N(CCCC(=O)OC2O[C@@H]3O[C@@]4(C)CC[C@H]5[C@H](C)CC[C@@H]([C@H]2C)[C@@]35OO4)c2ccc(OC)cc21` (stereo partly drawn) [Hybrid 5j, (3R,5aS,6R,8aS,9R,12R,12aR)-3,6,9-trimethyldecahydro-12H-3,12-epoxy[1,2]dioxepino[4,3-i]isochromen-10-yl 4-(3-(ethoxyimino)-5-methoxy-2-oxoindolin-1-yl)butanoate], the IC50 in data set [1], in data set [2] and in data set [3] was greater than 100 µM throughout.
For `CON=C1C(=O)N(CCCC(=O)OC2O[C@@H]3O[C@@]4(C)CC[C@H]5[C@H](C)CC[C@@H]([C@H]2C)[C@@]35OO4)c2ccc(OC)cc21` (stereo partly drawn) [Hybrid 5i, (3R,5aS,6R,8aS,9R,12R,12aR)-3,6,9-trimethyldecahydro-12H-3,12-epoxy[1,2]dioxepino[4,3-i]isochromen-10-yl 4-(5-methoxy-3-(methoxyimino)-2-oxoindolin-1-yl)butanoate], the IC50 in data set [1], in data set [2] and in data set [3] was greater than 100 µM in each case.
For the compound `C[C@@H]1CC[C@H]2[C@@H](C)C(OC(=O)CCCN3C(=O)C(=NOCc4ccccc4)c4ccccc43)O[C@@H]3O[C@@]4(C)CC[C@@H]1[C@]32OO4` (stereo partly drawn) [Hybrid 5c, (3R,5aS,6R,8aS,9R,12R,12aR)-3,6,9-trimethyldecahydro-12H-3,12-epoxy[1,2]dioxepino[4,3-i]isochromen-10-yl 4-(3-((benzyloxy)imino)-2-oxoindolin-1-yl)butanoate], the IC50 is 2.39 µM in data set [1], greater than 100 µM in data set [2] and 3.95 µM in data set [3]. For the same compound, in data set [4], the IC50 at 24 h was greater than 100 µM.
With `Cc1ccc2c(c1)C(=NOCc1ccccc1)C(=O)N2CCCC(=O)OC1O[C@@H]2O[C@@]3(C)CC[C@H]4[C@H](C)CC[C@@H]([C@H]1C)[C@@]24OO3` (stereo partly drawn) [Hybrid 5h, (3R,5aS,6R,8aS,9R,12R,12aR)-3,6,9-trimethyldecahydro-12H-3,12-epoxy[1,2]dioxepino[4,3-i]isochromen-10-yl 4-(3-((benzyloxy)imino)-5-methyl-2-oxoindolin-1-yl)butanoate], the IC50 in data set [1], in data set [2] and in data set [3] was greater than 100 µM throughout.
For the compound `Cc1ccc2c(c1)C(=O)C(=O)N2CCCC(=O)OC1O[C@@H]2O[C@@]3(C)CC[C@H]4[C@H](C)CC[C@@H]([C@H]1C)[C@@]24OO3` (stereo partly drawn) [Hybrid 4c, (3R,5aS,6R,8aS,9R,12R,12aR)-3,6,9-trimethyldecahydro-12H-3,12-epoxy[1,2]dioxepino[4,3-i]isochromen-10-yl 4-(5-methyl-2,3-dioxoindolin-1-yl)butanoate], the IC50 in data set [1] is 32.9 µM; in data set [2], greater than 100 µM; in data set [3], greater than 100 µM.
`CCON=C1C(=O)N(CCCC(=O)OC2O[C@@H]3O[C@@]4(C)CC[C@H]5[C@H](C)CC[C@@H]([C@H]2C)[C@@]35OO4)c2ccc(C)cc21` (stereo partly drawn) [Hybrid 5g, (3R,5aS,6R,8aS,9R,12R,12aR)-3,6,9-trimethyldecahydro-12H-3,12-epoxy[1,2]dioxepino[4,3-i]isochromen-10-yl 4-(3-(ethoxyimino)-5-methyl-2-oxoindolin-1-yl)butanoate]: the IC50 in data set [1], in data set [2] and in data set [3] was greater than 100 µM throughout.

The values are drawn from PMC9926453 (Medicinal Chemistry Research, 2023).
